Values after ≈ are worked out from the molar mass of the structure shown. Bounds are passed on as bounds.

The subject of the first test is Staphylococcus aureus. Briefly: Antibacterial activity against Staphylococcus aureus ACH-0204 isolate with gyrA Ser84Leu mutant after 24 hrs by broth microdilution method. In kind it is functional.
Settings: not given
In outline:
(§1)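 Broth microdilution per CLSI guidelines. MIC taken as the lowest concentration preventing visible growth at 24 h. Each MIC determined at least twice.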
By MIC is commonly meant the lowest concentration that inhibits growth of the organism. Low values mean inhibition by little substance, high ones a need for much substance. In turn, `O=C(O)c1cn(C2CC2)c2cc(N3CCNCC3)c(F)cc2c1=O` [CIPROFLOXACIN] showed an MIC of 0.5 µg/mL (≈ 1.51 µM).

In another test the test system is Staphylococcus aureus. Briefly: Antibacterial activity against Staphylococcus aureus ACH-0216 isolate with grlA Ser80Phe mutant after 24 hrs by broth microdilution method. In kind it is functional.
Settings: not given
The method, boiled down:
as §1
On the technique in general: Broth dilution looks for growth in wells or tubes with falling amounts of substance.
Regarding `O=C(O)c1cn(C2CC2)c2cc(N3CCNCC3)c(F)cc2c1=O` [CIPROFLOXACIN], the MIC came out at 2 µg/mL (≈ 6.04 µM).

A further test relates to Staphylococcus aureus. The experiment in a line: Antibacterial activity against Staphylococcus aureus ACH-0218 isolate with grlA Glu84Lys mutant after 24 hrs by broth microdilution method. In kind it is functional.
Settings: not given
In outline: as §1
For `O=C(O)c1cn(C2CC2)c2cc(N3CCNCC3)c(F)cc2c1=O` [CIPROFLOXACIN], the MIC is 2 µg/mL (≈ 6.04 µM).

Another test relates to Staphylococcus aureus. Briefly: Antibacterial activity against Staphylococcus aureus ACH-0206 isolate with gyrA Ser84Leu mutant after 24 hrs by broth microdilution method.
Settings: not given
In kind it is functional. In outline:
as §1
As to `O=C(O)c1cn(C2CC2)c2cc(N3CCNCC3)c(F)cc2c1=O` [CIPROFLOXACIN], 0.5 µg/mL (≈ 1.51 µM) was the least that counted as inhibitory (MIC).

The test system of a further test is Staphylococcus aureus. The experiment in a line: Antibacterial activity against Staphylococcus aureus ACH-0221 isolate with gyrA Ser84Leu mutant after 24 hrs by broth microdilution method. In kind it is functional.
Settings: not given
In outline:
as §1
`O=C(O)c1cn(C2CC2)c2cc(N3CCNCC3)c(F)cc2c1=O` [CIPROFLOXACIN] came in with an MIC of 1 µg/mL (≈ 3.02 µM).

For another test, the system named is Staphylococcus aureus. Briefly: Antibacterial activity against Staphylococcus aureus BSA678 isolate with gyrA Ser84Leu, Ser85Pro and grlA Ser80Phe, Glu84Lys mutant after 24 hrs by broth microdilution method.
Settings: not given
Molecule `O=C(O)c1cn(C2CC2)c2cc(N3CCNCC3)c(F)cc2c1=O` [CIPROFLOXACIN] returned a minimum inhibitory concentration (MIC) of 128 µg/mL (≈ 386 µM).

The next test deals with Staphylococcus aureus. The experiment in a line: Antibacterial activity against Staphylococcus aureus ATCC 29213 after 24 hrs by broth microdilution method. In kind it is functional. The following applies: ATCC 29213, 24 h. The method, boiled down:
as §1
Regarding `O=C(O)c1cn(C2CC2)c2cc(N3CCNCC3)c(F)cc2c1=O` [CIPROFLOXACIN], the minimal inhibitory concentration (MIC) is 0.25 µg/mL (≈ 0.754 µM).

Test system in another test: not listed separately
Briefly: Inhibition of Staphylococcus aureus wild-type topoisomerase 4 decatenation activity assessed as unlinking of DNA microcircles from kinetoplast DNA.
Settings: not given
In outline: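 S. aureus topo IV reconstituted from His-purified recombinant GrlA and GrlB (E. coli BL21(DE3)pLysS expression), mixed 1:1 molar on ice 10 min. 0.1 μg catenated kDNA with 2 U enzyme, 30 min at 37°C in 1 mM ATP, 5 mM DTT, 5 mM MgCl2, 50 μg/ml BSA, 50 mM Tris-HCl pH 7.5, 250 mM potassium glutamate. Products on 1% agarose gel, ethidium-stained, quantitated; IC50 by nonlinear regression.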
Usually IC50 stands for the concentration needed to halve the response being measured. Take `O=C(O)c1cn(C2CC2)c2cc(N3CCNCC3)c(F)cc2c1=O` [CIPROFLOXACIN]: the IC50 worked out at 3000 nM.

Test system in the next test: not listed separately
The experiment in a line: Inhibition of Staphylococcus aureus […] topoisomerase 4 grlA S80F mutant decatenation activity assessed as unlinking of DNA microcircles from kinetoplast DNA.
Settings: not given
The method, boiled down:
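Recombinant S. aureus GrlA (Ser80Phe) and GrlB were mixed 1:1 molar on ice for 10 min. kDNA (0.1 μg) with 2 U enzyme, 30 min at 37°C, in 1 mM ATP, 5 mM MgCl2, 250 mM K-glutamate, 50 mM Tris pH 7.5. Reactions stopped with EDTA, run on 1% agarose-TBE and ethidium-stained, minicircles quantitated. IC50 by nonlinear regression.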
For the molecule `O=C(O)c1cn(C2CC2)c2cc(N3CCNCC3)c(F)cc2c1=O` [CIPROFLOXACIN], the IC50 was over 40000 nM.

A further test concerns Staphylococcus aureus. The experiment in a line: Antibacterial activity against Staphylococcus aureus ACH-0203 isolate with gyrA Ser84Leu and grlA Ser80Phe, Ala116Val mutant after 24 hrs by broth microdilution method. In kind it is functional.
Settings: not given
The method, boiled down: as §1
`O=C(O)c1cn(C2CC2)c2cc(N3CCNCC3)c(F)cc2c1=O` [CIPROFLOXACIN] yielded an MIC of 128 µg/mL (≈ 386 µM).

(Values after ChEMBL document CHEMBL1157373, “Dual targeting of DNA gyrase and topoisomerase IV: target interactions of heteroaryl isothiazolones in Staphylococcus aureus” (Antimicrob Agents Chemother, 2007).)
